Experimental data from different studies.
Each line is one published result; the experiments were not run side by side.
MET: Hepatocyte growth factor receptor (MET, Homo sapiens, UniProt P08581)
MET M1250T: Hepatocyte growth factor receptor (MET, Homo sapiens, UniProt P08581, M1250T)
MET Y1235D: Hepatocyte growth factor receptor (MET, Homo sapiens, UniProt P08581, Y1235D)

N[C@H]1CCN(c2nccc(-c3cnn4ncccc34)n2)C1 — remaining binding (MET; binding; 1 µM): 90%
O=C(c1ccc(Nc2ncc(Cl)c(-c3ccc(Cl)s3)n2)cc1)N1CCC(N2CCCC2)CC1 — remaining binding (MET M1250T; binding, competition with immobilised ligand; 1 µM): 6.5%
COc1cnc(Nc2cccc(S(N)(=O)=O)c2)nc1N1CCN(c2ccccc2)C(=O)C1 — remaining binding (MET; binding, competition with immobilised ligand; 1 µM): 100%
O=C(NCCCN1CCOCC1)c1ccc(Nc2ncc(Cl)c(-c3ccc(Cl)s3)n2)cc1 — remaining binding (MET M1250T; binding, competition with immobilised ligand; 1 µM): 13%
CN(C)C(=O)Cn1cc(-c2nc(C3(c4ccc(-c5cnc(N)nc5)cc4)CC3)no2)cn1 — remaining binding (MET; cell-free assay, competition with immobilised ligand; 1 µM): 73%
F[C@@H]1CCN(c2nccc(-c3cnn4ncccc34)n2)C1 — remaining binding (MET; binding; 1 µM): 90%
Cc1cnc(Nc2ccc(C(=O)N3CCC(N4CCCC4)CC3)cc2)nc1-c1cc2ccccc2s1 — remaining binding (MET; binding, competition with immobilised ligand; 1 µM): 100%
CN(CCCC(F)(F)F)c1nccc(-c2cnn3ncccc23)n1 — remaining binding (MET; binding; 1 µM): 100%
O=C(NC[C@@H]1[C@H]2CN(C(=O)OCc3cc(C(F)(F)F)cc(C(F)(F)F)c3)C[C@@H]12)c1ccc2[nH]nnc2c1 — remaining binding (MET M1250T; cell-free assay, competition with immobilised ligand; 1 µM): 100%
O=C(Nc1c[nH]nc1C(=O)NC1CCNCC1)c1cc(F)cc(F)c1 — remaining binding (MET M1250T; binding, competition with immobilised ligand; 1 µM): 100%
CC(=O)Nc1c(C(C)=O)c(=O)n(C)c2nc(-c3ccc(Cl)cc3Cl)c(-c3ccc(Cl)cc3)cc12 — remaining binding (MET; cell-free assay, competition with immobilised ligand; 1 µM): 100%
C[C@H]1CCN(c2nccc(-c3cnn4ncccc34)n2)C1 — remaining binding (MET; binding; 1 µM): 94%
COc1cc(-c2cn(C3CCc4c(F)cccc4N(CC(F)(F)F)C3=O)nn2)ccc1-n1cnc(C)c1 (stereo not shown) — remaining binding (MET M1250T; cell-free assay, competition with immobilised ligand; 1 µM): 100%
c1cncc(-c2cccc(Nc3nccc(NC4CCCCC4)n3)c2)c1 — remaining binding (MET M1250T; binding, competition with immobilised ligand; 10 µM): 29%
O=C1CCc2cc(Nc3cc(OC4CCOCC4)c([N+](=O)[O-])cc3Cl)ccc2N1 — remaining binding (MET Y1235D; cell-free assay, competition with immobilised ligand; 1 µM): 100%
COc1ncc2cc3ccccc3nc2c1C#N — remaining binding (MET Y1235D; cell-free assay, competition with immobilised ligand; 5 µM): 80%
